Mcl1 Noxa PPI – Mcl-1/Noxa binding inhibitors, primary screen, biochemical, TR-FRET, 1536-well; TR-FRET Mcl-1/Noxa peptide binding, 2 h; inhibition, % at 21.7 µM; Induced myeloid leukemia cell differentiation protein Mcl-1 (Homo sapiens), Q07820; 1.5% of 220,000 active;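 active = compounds that cut the protein-peptide binding signal by more than 50% relative to plate controls in a single-dose test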;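 also: His-tagged Mcl-1 with rhodamine Noxa BH3 peptide and terbium anti-His antibody; 0% = Mcl-1 plus Noxa peptide wells and 100% = peptide-only wells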
Target sequence (Q07820 whole entry, looked up): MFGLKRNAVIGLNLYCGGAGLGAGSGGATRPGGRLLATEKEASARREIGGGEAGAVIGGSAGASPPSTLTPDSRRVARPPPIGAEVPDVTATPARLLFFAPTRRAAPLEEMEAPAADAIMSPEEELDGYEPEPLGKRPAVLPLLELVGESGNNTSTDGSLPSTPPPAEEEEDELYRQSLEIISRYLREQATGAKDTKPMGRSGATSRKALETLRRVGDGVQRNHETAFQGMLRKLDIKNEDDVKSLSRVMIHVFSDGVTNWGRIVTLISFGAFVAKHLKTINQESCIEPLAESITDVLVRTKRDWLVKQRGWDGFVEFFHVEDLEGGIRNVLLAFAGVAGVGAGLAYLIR
MCL1 BIM primary – inhibitors of MCL1 binding to BIM-BH3, primary screen, biochemical, fluorescence polarization; Induced myeloid leukemia cell differentiation protein Mcl-1 (Homo sapiens), Q07820; AID 2057, 2009; 0.68% of 320,000 active; GST-MCL1 / FITC-Bim-BH3 fluorescence polarization; inhibition, % at 10.9 µM;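 active = inhibition above the mean inhibition of all tested compounds plus 3 SD, set per campaign, cut at about 40% in these data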;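 also: 0% = DMSO wells and 100% = unlabeled Bim-BH3 peptide control; higher means more loss of mP so more displacement of Bim peptide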
Mcl1 Bid PPI – Mcl-1/Bid binding inhibitors, primary screen, biochemical, TR-FRET, 1536-well; Induced myeloid leukemia cell differentiation protein Mcl-1 (Homo sapiens), Q07820; TR-FRET Mcl-1/Bid-Dy647 peptide binding; inhibition, % at 21.7 µM; 0.97% of 220,000 active; AID 1021, 2008;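 active = compounds that cut the binding signal by more than half at the single screening dose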;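 also: His-tagged Mcl-1 with europium anti-His antibody binding Bid BH3 peptide; 0% = Mcl-1 plus peptide wells and 100% = peptide-only wells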
Mcl-1 Bim block – inhibitors of Bim peptide binding to Mcl-1, primary screen, biochemical, bead-based flow cytometry, multiplex; Induced myeloid leukemia cell differentiation protein Mcl-1 (Homo sapiens), Q07820; Bim peptide-Mcl-1 binding; inhibition, % at 10 µM; 0.1% of 190,000 active; AID 1009, 2008; in the data active = inhibition above about 40%;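 also: 0% = no compound tracer wells and 100% = peptide blocker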
RBBP9 inh – human RBBP9 inhibitors, primary screen, biochemical, fluorescence polarization, FP-Rh probe, HTS | recombinant RBBP9 | inhibition, % at 7.94 µM | 0.2% of 220,000 active | AID 1515, 2009;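 active = inhibition above the campaign mean of all tested compounds plus 3 SD, cut at about 14% in these data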;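 also: plate controls were DMSO wells with RBBP9 for no effect and wells lacking RBBP9 protein for full effect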
Target sequence (O75884 whole entry, looked up): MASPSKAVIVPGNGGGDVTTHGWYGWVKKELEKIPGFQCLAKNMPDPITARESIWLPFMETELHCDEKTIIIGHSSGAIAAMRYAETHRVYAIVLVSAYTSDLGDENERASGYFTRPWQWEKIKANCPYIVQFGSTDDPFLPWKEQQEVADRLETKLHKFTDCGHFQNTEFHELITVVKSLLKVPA
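Test system: recombinant human RBBP9; Timing: 30 min then 45 min, 25 °C; Detection: fluorescence polarization; Control set: RBBP9 with DMSO as uninhibited control, no-protein wells as full inhibition; Compound dosing: one concentration, 7.94 µM nominal, 0.794% DMSO; Probe or stimulus: FP-Rh activity-based probe, 375 nM before mixing.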
EBV gp42 block – Epstein-Barr virus gp42 inhibitors, primary screen, biochemical, uHTS, fluorescence polarization; inhibition, % (tested at 21.74 µM); AID 1085, 2008; 0.42% of 220,000 active; Glycoprotein 42 (Epstein-Barr virus (strain AG876)), Q1HVG2; Fluorescence polarization binding assay, mP read-out; in the data active = inhibition above about 50%
Active calls of the source: *; / = no result shown. Shown are actives, neighbours in structure and some others; about 2.2% of the full set was active somewhere.

SMILES	Mcl1 Noxa PPI	MCL1 BIM primary	Mcl1 Bid PPI	Mcl-1 Bim block	RBBP9 inh	EBV gp42 block
COc1ccccc1C(=O)NC(=O)COC(=O)CN1C(=O)NC(C)(C)C1=O	/	0	/	/	/	/
Cc1ccc(NC(=O)CSc2ccc3c(c2)OCCO3)nc1	/	4	/	/	/	/
COc1cc2c(cc1OC)CN(c1ccc3ccccc3n1)CC2	/	-7	/	/	/	/
O=C(N/N=C/c1cc2cc3c(cc2nc1Cl)OCCO3)c1ccccc1O	71*	-6	60*	-51	-4	12
COc1cccc2[nH]c3ccccc3c(=O)c12	/	4	/	/	/	/
CC(=O)c1ccc(S(=O)(=O)Nc2ccc(-c3cn4c(n3)SCC4)cc2)cc1	65*	-9	-30	2	-1	-8
CN1/C(=C\C=C2/SC(=S)N(CC(=O)O)C2=O)C(C)(C)c2ccccc21	-124	-13	-80	5	-313	-138
CCOC(=O)c1ccccc1NC(=O)c1ccc2nccnc2c1	51*	6	-45	-1	-8	3
Cc1cc2cc(CNC(=O)c3cc4ccccc4o3)ccc2n1C	-47	32	-87	-4	-5	5
CN(C(=S)NC(=O)C1CC1)c1ccc(O)cc1	/	-2	/	/	/	/
CCN(CC)c1ccc(NC(=O)CN2CCN(CC(=O)Nc3ccccc3F)CC2)cc1	55*	4	-51	0	0	-3
COc1ccc(CCN2C(=NC(=O)C(C)C)SC3CS(=O)(=O)CC32)cc1OC (configuration not stated)	6	1	-13	/	-7	-14
Cc1ccccc1OCCCC(=O)Nc1ccc(N2CCOCC2)cc1	51*	0	-27	35	-1	0
O=C(COC(=O)Cn1cnc2ccccc21)Nc1cc2c(cc1Cl)C(=O)c1ccccc1C2=O	54*	14	0	0	1	-10
NS(=O)(=O)c1ccc(CNC(=O)c2ccc3c(=O)n4c(nc3c2)CCC4)cc1	/	-6	/	/	/	/
O=C(C[n+]1cccc2ccccc21)c1ccc(Br)cc1	/	-1	/	/	/	/
Cc1ccc(-n2c(SCC(=O)N/N=C/c3c(C)nn(-c4ccccc4)c3C)nc3ccccc3c2=O)cc1	-27	14	53*	-3	-6	-10
Cc1ccc(-n2cccc2/C=C2/C(=N)N3C(=NC2=O)SN=C3S(C)(=O)=O)cc1Cl	116*	14	97*	12	-11	44
CCOc1ccc(Nc2cc(=O)oc3ccccc23)cc1	21	-4	-31	0	-6	-26
COc1ccc(CCNC(=O)[C@H](C)N2C(=O)N3CCc4c([nH]c5ccccc45)[C@@]3(C)C2=O)cc1	/	3	/	/	/	/
COC(=O)N/N=C/c1cc(N=Nc2ccccc2Cl)ccc1O	88*	2	7	/	-6	-3
CC(C)(C)NC(=O)CSc1nc2ccccc2n1-c1ccccc1	28	5	-7	-4	14	4
O=C1CCCC2=C1C(c1cn(-c3ccccc3)nc1-c1cccs1)c1c([nH]c(=O)[nH]c1=O)N2 (configuration not stated)	62*	11	50	0	7	34
CSc1nnc2ccc(-c3cccs3)nn12	3	-5	-5	42*	-12	5
CC(OC(=O)CC1CC2CCC1C2)C(=O)Nc1cccc(S(=O)(=O)N2CCOCC2)c1 (configuration not stated)	/	8	/	/	/	/
SMILES	Mcl1 Noxa PPI	MCL1 BIM primary	Mcl1 Bid PPI	Mcl-1 Bim block	RBBP9 inh	EBV gp42 block
O=C(CCN1C(=O)/C(=C/c2ccc(F)cc2)SC1=S)NNC(=O)c1cccnc1	15	11	-5	4	-7	15
CC(C)CNC(=O)CSc1nc2scc(-c3ccccc3)c2c(=O)[nH]1	54*	-1	-73	0	-8	-6
Cc1cccc(NC(=O)CN2C(=O)N/C(=C/c3cc(C)n(-c4ccncc4)c3C)C2=O)c1	37	3	81*	-3	5	-26
COc1ccc(CNC(=O)CN2CCN(C(c3ccccc3)c3ccccc3)CC2)cc1	12	-11	-16	-4	-10	-17
COc1cc(CNCc2ccncc2)cc(Br)c1OCc1ccccc1F	36	11	55*	0	5	-14
Cc1sc(NC(=O)c2ccccc2)c(C(=O)N2CCN(C)CC2)c1C	38	-3	86*	0	-15	-1
O=C(COC(=O)c1ccccc1-n1cnnn1)c1ccc(F)c(F)c1	/	-1	/	/	/	/
O=C(Cn1ncc(Cl)c(Cl)c1=O)Nc1ccc2c(c1)OCO2	/	-3	/	/	/	/
O=C(Nc1ccc(N2CCOCC2)cc1)c1ccc2nc(-c3ccco3)c(-c3ccco3)nc2c1	33	4	-12	1	-2	-5
O=C(Nc1ccc(S(=O)(=O)N2CCCCC2)cc1)c1ccc(F)cc1	/	3	/	/	/	/
COc1ccc2nc(C)cc(N3CCN(S(=O)(=O)c4ccccc4F)CC3)c2c1	/	-3	/	/	/	/
Fc1cc2nc(-c3ccncc3)[nH]c2cc1F	-9	2	71*	1	0	-19
C#CCOCCOCCOCCNc1nc(N2CCN(C(=O)[C@H](Cc3cc4ccccc4[nH]3)n3cc([C@@H](N)CC(C)C)nn3)CC2)nc(N2CCN(C(=O)[C@H](Cc3cc4ccccc4[nH]3)n3cc([C@@H](N)CC(C)C)nn3)CC2)n1	54*	-8	75*	0	2	-4
CCn1nc(C(=O)Nc2ccc(S(=O)(=O)Nc3nccs3)cc2)c2ccccc2c1=O	64*	-23	-29	5	-11	-10
COc1ccc(NS(=O)(=O)c2ccc(NC(=S)NC(=O)/C=C/c3ccccc3)cc2)nn1	58*	2	-33	-10	-11	3
O=C(O)c1cc(-c2cc3ccccc3o2)nn1-c1ccccc1	9	-3	4	-2	-2	0
CC1CCCCC1NC(=O)COC(=O)c1c2c(nc3ccccc13)/C(=C/c1ccco1)CC2 (configuration not stated)	52*	-15	-47	8	-6	10
CCc1cc(=O)oc2cc3occ(C)c3cc12	3	1	-63	-5	-7	2
COc1ccccc1OCCCC(=O)Nc1ccc(N2CCOCC2)cc1	11	8	-45	1	0	-15
CCC(C)NC(=O)c1ccc(NC(=O)CC2SC(N3CCCC3)=NC2=O)cc1 (configuration not stated)	/	-5	/	/	/	/
CCN=C1SC(C(=O)Nc2ccc(OC)cc2)CC(=O)N1CC (configuration not stated)	64*	5	-19	0	-3	-10
